# Reference: ChEMBL document CHEMBL3632592, “Identification of Highly Promising Antioxidants/Neuroprotectants Based on Nucleoside 5'-Phosphorothioate Scaffold. Synthesis, Activity, and Mechanisms of Action” (J Med Chem, 2015)
# Activity calls are given as the source filed them. No cut-off for these calls is given here.
# System: Cerebral cortex neuron
# Experiment: Neuroprotective activity against Fe2+-induced morphological changes in rat primary cortical neurons at 0.2 to 100 uM after 24 hrs by light microscopic analysis
# Format: functional, cell-based
# Conditions: not given
# Procedure, shortened: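 Primary rat cortical neurons were exposed to 3 µM FeSO4 for 24 h, with compound at 0.2, 5 and 100 µM. Morphology (cell number, extensions, cytoskeleton) was examined by light microscopy at 100×.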
row,Structure (SMILES),Activity
1,CSc1nc(N)c2ncn([C@@H]3O[C@H](COP(=O)(S)OP(=O)(O)O)[C@@H](O)[C@H]3O)c2n1 (stereo in doubt; 7A) [listing 1 of 2 here],Active

# System: not listed separately
# Experiment: Half life in human serum at 37 degC by HPLC analysis
# Format: ADME, cell-free
# Conditions: not given
# Procedure, shortened: (§1)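 Nucleotides were incubated in human blood serum or RPMI-1640 at 37 °C for 0.5–24 h. Hydrolysis was followed by the change in HPLC peak integration of each analogue over time, and half-life was derived from this.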
row,Structure (SMILES),half-life
1,Nc1ncnc2c1ncn2[C@@H]1O[C@H](COP(=O)(S)OP(=O)(O)O)[C@@H](O)[C@H]1O (stereo in doubt; 6A),14.5 h
2,CSc1nc(N)c2ncn([C@@H]3O[C@H](COP(=O)(S)OP(=O)(O)O)[C@@H](O)[C@H]3O)c2n1 (stereo in doubt; 7A) [listing 2 of 2 here],15 h

# System: not listed separately
# Experiment: Half life of the compound in RPMI-1640 medium at 37 degC by HPLC analysis
# Format: ADME
# Conditions: not given
# Procedure, shortened: as §1
row,Structure (SMILES),half-life
1,Nc1ncnc2c1ncn2[C@@H]1O[C@H](COP(=O)(S)OP(=O)(O)O)[C@@H](O)[C@H]1O (stereo in doubt; 6A),14.5 h
2,CSc1nc(N)c2ncn([C@@H]3O[C@H](COP(=O)(S)OP(=O)(O)O)[C@@H](O)[C@H]3O)c2n1 (stereo in doubt; 7A) [listing 2 of 2 here],15 h

# System: PC-12
# Experiment: Antioxidant activity in rat PC12 cells assessed as inhibition of Fe2+-induced reactive oxygen species formation at 0.01 to 25 uM after 1 hr by DCFH-DA dye-based fluorometric analysis in presence of P2Y12R antagonist 2-MeS-AMP
# Format: functional, cell-based
# Conditions: not given
# Procedure, shortened: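 PC12 cells (DMEM, seeded 24 h) were preincubated 20 min with 50 µM P2Y12 antagonist 2-MeS-AMP. They were then loaded with DCFH-DA, given test compound at 0.01–25 µM, and oxidised with FeSO4 (final 0.16 µM). DCF fluorescence 485/530 nm over 1 h at 37 °C. ROS inhibition compared with no-antagonist control; three independent experiments in triplicate.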
row,Structure (SMILES),inhibition
1,CSc1nc(N)c2ncn([C@@H]3O[C@H](COP(=O)(S)OP(=O)(O)O)[C@@H](O)[C@H]3O)c2n1 (stereo in doubt; 7A) [listing 1 of 2 here],inactive

# System: not listed separately
# Experiment: Metal chelating activity assessed as inhibition of Fe2+-ferrozine complex formation after 10 mins
# Format: physicochemical
# Conditions: not given
# Procedure, shortened: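 Competitive ferrozine assay. FeSO4 (final 10 µM) and ferrozine (final 20 µM) are mixed with nucleotide in DDW at final 25–200 µM and agitated 10 min at room temperature. Absorbance of the Fe(II)-ferrozine complex is read at 562 nm with and without compound, and inhibition of complex formation is calculated. Three experiments, mean ± S.D.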
row,IC50,Structure (SMILES)
1,90 µM,O=C(O)CN(CCN(CC(=O)O)CC(=O)O)CCN(CC(=O)O)CC(=O)O [PENTETIC ACID]

# System: not listed separately
# Experiment: Antioxidant activity assessed as inhibition of Fe2+-induced DMPO-OH adduct formation from H2O2 preincubated for 30 secs followed by DMPO/H2O2 addition measured after 150 secs by ESR analysis
# Format: physicochemical
# Conditions: not given
# Procedure, shortened: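 Fenton/ESR spin trapping: 1 mM ammonium iron(II) sulfate was added to 5–500 µM compound, then Tris buffer pH 7.4 (final pH 7.2–7.4). After 30 s, 100 mM DMPO and 100 mM H2O2 were added (stock concentrations). The ESR spectrum was recorded 150 s after H2O2, at room temperature. DMPO-OH adduct expressed as % of control containing FeSO4, H2O2 and DMPO only.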
row,Structure (SMILES),IC50
1,Nc1ncnc2c1ncn2[C@@H]1O[C@H](COP(=O)(S)OP(=O)(O)O)[C@@H](O)[C@H]1O (stereo in doubt; 6A),31 µM
2,CSc1nc(N)c2ncn([C@@H]3O[C@H](COP(=O)(S)OP(=O)(O)O)[C@@H](O)[C@H]3O)c2n1 (stereo in doubt; 7A) [listing 2 of 2 here],37 µM

# System: NTERA2
# Experiment: Antioxidant activity in human NTERA2 cells assessed as inhibition of Fe2+-induced reactive oxygen species formation at 0.01 to 25 uM after 1 hr by DCFH-DA dye-based fluorometric analysis in presence of P2Y1R antagonist MRS2179
# Format: functional, cell-based
# Conditions: not given
# Procedure, shortened: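 Ntera-2 cells (DMEM, seeded 24 h) were preincubated 20 min with 40 µM P2Y1 antagonist MRS2179. They were then loaded with DCFH-DA and treated with compound at 0.01–25 µM, with oxidation started by FeSO4 (final 0.16 µM). DCF fluorescence 485/530 nm, 1 h at 37 °C. Three independent experiments in triplicate.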
row,Structure (SMILES),inhibition
1,CSc1nc(N)c2ncn([C@@H]3O[C@H](COP(=O)(S)OP(=O)(O)O)[C@@H](O)[C@H]3O)c2n1 (stereo in doubt; 7A) [listing 1 of 2 here],inactive

# Molecular target: T1, eNPP1 (ectonucleotide pyrophosphatase/phosphodiesterase family member 1) (Homo sapiens, UniProt P22413)
# T1 sequence (P22413 whole entry): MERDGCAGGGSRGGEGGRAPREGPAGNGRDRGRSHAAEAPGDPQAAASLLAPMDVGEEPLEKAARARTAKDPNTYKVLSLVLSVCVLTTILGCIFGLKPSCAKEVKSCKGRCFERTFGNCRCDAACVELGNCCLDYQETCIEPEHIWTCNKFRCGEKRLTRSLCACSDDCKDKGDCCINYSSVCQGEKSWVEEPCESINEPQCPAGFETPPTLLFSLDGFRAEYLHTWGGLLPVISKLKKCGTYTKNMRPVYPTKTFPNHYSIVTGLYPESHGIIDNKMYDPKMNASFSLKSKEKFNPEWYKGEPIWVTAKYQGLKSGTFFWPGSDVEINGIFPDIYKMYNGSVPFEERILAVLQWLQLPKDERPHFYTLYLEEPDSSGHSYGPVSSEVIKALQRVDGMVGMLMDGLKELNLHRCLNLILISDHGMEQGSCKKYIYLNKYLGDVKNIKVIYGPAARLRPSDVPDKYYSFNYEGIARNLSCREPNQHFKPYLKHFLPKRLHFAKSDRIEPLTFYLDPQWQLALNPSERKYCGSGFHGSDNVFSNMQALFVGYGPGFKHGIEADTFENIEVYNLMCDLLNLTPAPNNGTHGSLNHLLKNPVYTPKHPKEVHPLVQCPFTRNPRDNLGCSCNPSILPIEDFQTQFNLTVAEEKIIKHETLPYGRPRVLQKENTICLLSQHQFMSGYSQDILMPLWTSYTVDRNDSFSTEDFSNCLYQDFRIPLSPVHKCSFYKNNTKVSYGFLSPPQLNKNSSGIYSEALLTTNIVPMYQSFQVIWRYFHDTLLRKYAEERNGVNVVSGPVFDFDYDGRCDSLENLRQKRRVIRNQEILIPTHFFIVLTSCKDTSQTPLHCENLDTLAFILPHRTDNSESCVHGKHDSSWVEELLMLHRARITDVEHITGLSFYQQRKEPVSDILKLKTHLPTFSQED
# Experiment: Drug metabolism assessed as human eNPP1-mediated compound hydrolysis at 4 mM after 2 hrs by reverse-phase HPLC analysis relative to ATP
# Format: ADME
# Conditions: human eNPP1 enzyme, read-out: Drug metabolism
# Procedure, shortened: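 Human eNPP1 extract (19 µg) was preincubated 3 min at 37 °C in 1 mM CaCl2, 200 mM NaCl, 10 mM KCl, 100 mM Tris pH 8.5, then reaction started with compound (4 mM stock). Stopped after 2 h with ice-cold 1 M perchloric acid, neutralised with KOH, and analysed by RP-HPLC (90% 100 mM TEAA pH 7/10% CH3CN). Degradation from the monophosphate peak after subtracting the acid-only control.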
row,Structure (SMILES),"metabolised at 2 h, 4000 µM"
1,CSc1nc(N)c2ncn([C@@H]3O[C@H](COP(=O)(S)OP(=O)(O)O)[C@@H](O)[C@H]3O)c2n1 (stereo in doubt; 7A) [listing 2 of 2 here],36.6%

# System: PC-12
# Experiment: cells
# Conditions: Rattus norvegicus, PC-12, 1 h
row,Structure (SMILES),IC50
1,Nc1ncnc2c1ncn2[C@@H]1O[C@H](COP(=O)(S)OP(=O)(O)O)[C@@H](O)[C@H]1O (stereo in doubt; 6A),38 µM

# System: PC-12
# Experiment: not given
# Conditions: not given
row,Structure (SMILES),IC50
1,CSc1nc(N)c2ncn([C@@H]3O[C@H](COP(=O)(S)OP(=O)(O)O)[C@@H](O)[C@H]3O)c2n1 (stereo in doubt; 7A) [listing 2 of 2 here],0.08 µM

# System: not listed separately
# Experiment: Antioxidant activity assessed as ABTS radical scavenging activity after 7 mins
# Format: physicochemical
# Conditions: not given
# Procedure, shortened: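 ABTS radical cation made from 7 mM ABTS with 2.45 mM persulfate (final), kept in the dark at room temperature 12–16 h. It was then diluted in water pH 7.4 to A734 0.80 and mixed with compound or Trolox standard (final 0–60 µM). A734 was read at 7 min. Percent inhibition plotted against concentration; at least three runs, in triplicate.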
row,Structure (SMILES),IC50
1,Nc1ncnc2c1ncn2[C@@H]1O[C@H](COP(=O)(S)OP(=O)(O)O)[C@@H](O)[C@H]1O (stereo in doubt; 6A),20 µM
2,CSc1nc(N)c2ncn([C@@H]3O[C@H](COP(=O)(S)OP(=O)(O)O)[C@@H](O)[C@H]3O)c2n1 (stereo in doubt; 7A) [listing 2 of 2 here],12.5 µM

# Molecular target: P2Y purinoceptor 1 (Homo sapiens, UniProt P47900)
# Experiment: Agonist activity at GFP-tagged human P2Y1R transfected in human 1321N1 cells assessed as increase in intracellular Ca2+ level by fura 2/AM probe-based fluorescence assay
# Format: functional, cell-based
# Conditions: not given
# P2Y purinoceptor 1, sequence (P47900 whole entry): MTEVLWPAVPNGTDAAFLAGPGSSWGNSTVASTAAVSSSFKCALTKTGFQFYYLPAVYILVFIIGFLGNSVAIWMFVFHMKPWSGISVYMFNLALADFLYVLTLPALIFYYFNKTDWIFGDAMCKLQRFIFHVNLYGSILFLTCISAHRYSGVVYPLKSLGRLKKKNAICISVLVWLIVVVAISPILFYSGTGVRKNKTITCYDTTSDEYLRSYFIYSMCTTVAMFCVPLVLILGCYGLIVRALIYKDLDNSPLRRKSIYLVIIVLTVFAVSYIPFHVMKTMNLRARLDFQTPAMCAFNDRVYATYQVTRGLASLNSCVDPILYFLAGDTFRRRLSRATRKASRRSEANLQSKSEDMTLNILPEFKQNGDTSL
row,Structure (SMILES),EC50
1,Nc1ncnc2c1ncn2[C@@H]1O[C@H](COP(=O)(S)OP(=O)(O)O)[C@@H](O)[C@H]1O (stereo in doubt; 6A),0.08 µM
2,CSc1nc(N)c2ncn([C@@H]3O[C@H](COP(=O)(S)OP(=O)(O)O)[C@@H](O)[C@H]3O)c2n1 (stereo in doubt; 7A) [listing 2 of 2 here],0.0026 µM

# System: not listed separately
# Experiment: Neuroprotective activity against Fe2+-induced oxidative damage in rat primary cortical neurons assessed as cell viability after 24 hrs by MTT assay
# Format: functional, cell-based
# Conditions: Cerebral cortex neuron
# Procedure, shortened: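 Rat (1-day-old) cortical neurons were grown serum-free in DMEM/F12 with B-27 on poly-ornithine, treated with Ara-C and cultured 5 d. Cells were pretreated with nucleotide (0.01–25 µM), then exposed to FeSO4 3 µM final for 24 h. MTT 1 mg/mL was added for 2 h at 37 °C, formazan dissolved in DMSO, A550 read. Viability given as % of vehicle control; three independent experiments in triplicate.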
row,Structure (SMILES),EC50
1,CSc1nc(N)c2ncn([C@@H]3O[C@H](COP(=O)(S)OP(=O)(O)O)[C@@H](O)[C@H]3O)c2n1 (stereo in doubt; 7A) [listing 2 of 2 here],0.04 µM

# System: not listed separately
# Experiment: Antioxidant activity in human NTERA2 cells assessed as inhibition of Fe2+-induced reactive oxygen species formation at 0.2 uM after 1 hr by DCFH-DA dye-based fluorometric analysis relative to control
# Format: functional
# Conditions: NTERA2, 1 h
row,Structure (SMILES),inhibition at 0.2 µM
1,CSc1nc(N)c2ncn([C@@H]3O[C@H](COP(=O)(S)OP(=O)(O)O)[C@@H](O)[C@H]3O)c2n1 (stereo in doubt; 7A) [listing 2 of 2 here],50%

# Molecular target: T2, P2Y purinoceptor 11 (Homo sapiens, UniProt Q96G91)
# T2 sequence (Q96G91 whole entry): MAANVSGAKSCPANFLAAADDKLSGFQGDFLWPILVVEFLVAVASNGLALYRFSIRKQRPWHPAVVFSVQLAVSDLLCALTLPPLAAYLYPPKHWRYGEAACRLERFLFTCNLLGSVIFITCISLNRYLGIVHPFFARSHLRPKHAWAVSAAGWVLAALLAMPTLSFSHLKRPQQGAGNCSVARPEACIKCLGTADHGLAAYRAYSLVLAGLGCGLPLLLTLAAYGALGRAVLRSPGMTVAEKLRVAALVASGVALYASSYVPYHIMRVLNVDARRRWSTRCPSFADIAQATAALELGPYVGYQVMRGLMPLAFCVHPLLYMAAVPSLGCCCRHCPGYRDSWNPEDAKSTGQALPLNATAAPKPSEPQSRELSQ
# Experiment: Agonist activity at GFP-tagged human P2Y11R transfected in human 1321N1 cells assessed as increase in intracellular Ca2+ level by fura 2/AM probe-based fluorescence assay
# Format: functional, cell-based
# Conditions: not given
row,Structure (SMILES),EC50
1,Nc1ncnc2c1ncn2[C@@H]1O[C@H](COP(=O)(S)OP(=O)(O)O)[C@@H](O)[C@H]1O (stereo in doubt; 6A),4.5 µM
2,CSc1nc(N)c2ncn([C@@H]3O[C@H](COP(=O)(S)OP(=O)(O)O)[C@@H](O)[C@H]3O)c2n1 (stereo in doubt; 7A) [listing 2 of 2 here],3.2 µM

# System: not listed separately
# Experiment: Metal chelating activity assessed as inhibition of Fe2+-ferrozine complex formation at 80 uM after 10 mins relative to control
# Format: physicochemical
# Conditions: not given
# Procedure, shortened: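 FeSO4 (final 10 µM) was mixed with ferrozine (final 20 µM) and nucleotide (final 25–200 µM) in water and agitated 10 min at room temperature. Fe(II)-ferrozine complex absorbance at 562 nm, measured with versus without compound. Mean of three experiments.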
row,Structure (SMILES),inhibition (INH)
1,CSc1nc(N)c2ncn([C@@H]3O[C@H](COP(=O)(S)OP(=O)(O)O)[C@@H](O)[C@H]3O)c2n1 (stereo in doubt; 7A) [listing 2 of 2 here],50%
